# Bioassay records from PubChem BioAssay.
# The entries come from a sample that favours hits as a whole.
# XBP1 UPR activ = activators of adaptive arm of unfolded protein response (XBP1); CHO-XBP1 luciferase reporter, IRE1-XBP1 UPR activation, luminescence; percent of tunicamycin response, DMSO as zero; activation, % at 20 µM; AID 463104; 330,000 compounds, 0.33% hits;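 active means versus positive control, 20 µM dose yields 30% or more activation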;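 further: 100% = tunicamycin at 10 µg/mL and 0% = DMSO only wells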
#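 Material: CHO-XBP1 cells stably carrying IRE1-XBP1-driven luciferase reporter | Medium: F12 with 10% serum | Compound dosing: 20 µM single concentration, DMSO 1% | Incubation: Overnight seeding at 37 °C, 6 h compound treatment at 37 °C | Detection: Steady-Glo luminescence read | Read-out basis: % activation of reporter signal versus tunicamycin and DMSO controls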
# CHOP UPR activ = apoptotic UPR (CHOP) activation | CHO-CHOP luciferase reporter, luminescence; percent of tunicamycin response over DMSO baseline | activation, % at 10 µM | 330,000 compounds, 0.34% hits;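 active means at 10 µM dose, activation of 40% or more, normalized to positive control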;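 further: 100% = tunicamycin at 10 µg/mL and 0% = DMSO alone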
#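 Assay system: CHO-CHOP cells, stable luciferase reporter of PERK-eIF2a-CHOP signalling / Buffer or medium: F12 plus 10% serum / Compound dosing: one dose, 10 µM in 0.5% DMSO / Times: 6 h compound treatment, 37 °C / Technique: luciferase luminescence / Read-out: % reporter activation, DMSO baseline versus tunicamycin full activation / Benchmarks: tunicamycin and DMSO controls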
# CHOP inh = blocks CHOP induction under ER stress | CHO-K1 CHOP-promoter luciferase, tunicamycin-induced, 15-18 h | inhibition, % at 10 µM | AID 2732 | 220,000 compounds, 3.8% hits;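 active means compounds that reduced the stress-induced luciferase reporter signal by more than about 70% of percent inhibition, limit read from the data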;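 further: 0% = tunicamycin plus vehicle and 100% = wells without tunicamycin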
# PvdQ inh = blocks Pseudomonas aeruginosa PvdQ acylase activity; 340,000 compounds, 0.063% hits; inhibition, % at 10 µM; purified PvdQ acylase, fluorescence plate reader; in the data active means inhibition above about 30%, passing the limit was not always enough;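 further: 0% = vehicle neutral wells and 100% = reference inhibitor wells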
# Starred values were filed as active, the others as inactive; · = not tested or not shown.
SMILES,XBP1 UPR activ,CHOP UPR activ,CHOP inh,PvdQ inh
COc1ccccc1CNC(=O)c1ccc2nc3[nH]c4ccccc4c3nc2c1,8,12,100*,-5
O=C(O)c1ccccc1C(=O)Nc1ccccc1,0,0,24,-18
CC1(C)Cc2c(c(-c3ccco3)nc3sc4c(NCC5CCCO5)ncnc4c23)CO1 (stereo not given),16,1,95*,-19
Cc1ccc(Cn2ccc(NC(=O)c3cc(CC(C)C)on3)n2)cc1,1,-1,76*,-19
O=C1Nc2ccccc2Oc2cc([N+](=O)[O-])ccc21,2,-2,74*,-2
O=C(CCCCCn1c(=S)[nH]c2cc3c(cc2c1=O)OCO3)N1CCN(C2CCCCC2)CC1,3,-1,83*,10
CC(C)(C)c1cnnn1-c1ccc(C=O)cc1,1,2,-12,-3
CC1CCN(c2nc3c(c(=O)n(C)c(=O)n3C)n2CCSc2nc3ccccc3s2)CC1,4,5,76*,-18
COc1cccc(-c2cc(C(=O)Nc3c(C)nn(Cc4ccccc4C)c3C)no2)c1,-2,1,70*,-13
CCOC(=O)c1c(NC(N)=O)sc(C)c1C,2,0,55,-10
Cc1occc1C(=O)Nc1nnc(C(F)(F)F)s1,1,2,0,14
COC(=O)C1=C(C)N(c2ccc(Cl)cc2)/C(=C/c2cccs2)C1=O,1,4,-17,1
CN(C1=C(NC(=O)c2ccccc2)C(=O)c2ccccc2C1=O)C1CCS(=O)(=O)C1 (stereo not given),-4,-7,107*,-7
O=C1CN(c2nc(-c3ccccc3)c3cc(Cl)ccc3n2)c2ccccc2N1,22,36,74*,-9
COC(=O)c1cccc(Nc2nc(-c3cccnc3)nc3ccccc23)c1,2,9,17,-8
CCCCNC(=S)N(C)/N=C/c1c(F)c(F)c(F)c(F)c1F,-1,-1,22,13
COC(=O)c1ccc(C2=NOC(C)(c3nnc(Cc4ccccc4)o3)C2)cc1 (stereo not given),0,-2,·,-15
S=C(NCc1ccco1)N1CCN(c2ccc(Cl)cc2)CC1,0,-3,18,-5
COc1ccc(CCCC(=O)NCC(=O)N/N=C/c2cc(Cl)ccc2OC)cc1,-3,-1,·,-5
CCOc1ccc(C(C)=O)cc1COC(=O)c1cc([N+](=O)[O-])ccc1N1CCOCC1,1,0,·,-5
CC(C)(CNC(=O)c1cccc(S(=O)(=O)Nc2ccc(Br)cc2)c1)N1CCOCC1,-5,0,·,0
O=C(Nc1ccc(Cl)cc1)/C(=C/c1ccc([N+](=O)[O-])cc1)c1nc2ccccc2s1,·,·,105*,·
N#CC1=C(N)c2ccccc2CC12CCCCC2,-2,-1,78*,2
CC1OC23CCCCC2C(C#N)(C(=N)O3)C1(C#N)C#N (stereo not given),-1,1,12,-6
Nc1nc(Br)c2c(F)cccc2c1-c1ccc(F)cc1,8,2,74*,-12
SMILES,XBP1 UPR activ,CHOP UPR activ,CHOP inh,PvdQ inh
Cc1cc(C)n(-c2nc3c(c(=O)[nH]c(=O)n3C)n2CC(O)COc2ccccc2)n1 (stereo not given),0,-1,33,-18
O=C(Nc1scc(-c2ccccc2)c1C(=O)O)c1ccco1,-4,1,73*,-9
CC(=O)c1c(C(C)=O)c(C)n(-c2nc(-c3ccc(C)c(C)c3)c(C)s2)c1C,-2,0,76*,-14
FC(F)(F)c1cccc(N2CCN(C(=S)NC3CCCC3)CC2)c1,1,0,81*,-27
Cc1cccc(Nc2nc(N)c([N+](=O)[O-])c(NCc3ccco3)n2)c1,3,6,96*,5
CC(=C/c1ccc(C(C)C)cc1)/C=N/NC(=O)Cn1nc(C)cc1C,-2,3,66,-7
Cc1cc(NC(=O)CSc2nc3ccccc3c(=O)n2Cc2ccccc2)no1,-2,0,34,-4
CCCCn1c(N)c(N(Cc2ccccc2OC)C(=O)CCC(C)C)c(=O)[nH]c1=O,2,1,·,-1
CC(C)(C)NC(=O)CSc1nc2ccc(NC(=O)CSc3nnc(N)s3)cc2s1,-1,-2,70*,-20
